Entries after “also recorded” stand apart in the source; their conditions may differ. {56-FAM} = 6-carboxyfluorescein label (IDT code)
Key:
[1] = molecular target: hP13 ZnF5-WWE1-WWE2 (wild type) (Homo sapiens, UniProt Q7Z2W4); experiment: Differential scanning fluorimetry; type: binding; details: protein 8 μM, DSF
Summary of the method: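 His-GB1-tagged human fragment (residues 507–699) expressed in E. coli Rosetta2, TEV-cleaved, purified by Ni2+, gel filtration and Q flow-through. TM from Boltzmann fit; ΔTM = TM with ligand minus without; two repeats.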

[2] = molecular target: T1, hP13 ZnF5-WWE1-WWE2 W611A mutant (Homo sapiens, UniProt Q7Z2W4, W611A); experiment: Differential scanning fluorimetry; type: binding; details: protein 8 μM, DSF
T1 sequence (Q7Z2W4 507-699 W611A): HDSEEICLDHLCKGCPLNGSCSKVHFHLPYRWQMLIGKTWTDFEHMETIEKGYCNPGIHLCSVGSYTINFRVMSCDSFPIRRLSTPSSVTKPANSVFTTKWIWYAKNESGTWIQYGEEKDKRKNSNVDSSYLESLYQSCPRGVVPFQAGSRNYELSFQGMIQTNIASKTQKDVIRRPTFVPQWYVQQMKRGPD

WWE domain from RNF-146 = details: ref Wang et al., 2012; cited from earlier work
hP13 ZnF5-WWE1-WWE2 = hP13 ZnF5-WWE1-WWE2 (Homo sapiens, UniProt Q7Z2W4); experiment: FP RNA binding assay; details: FAM-labeled RNA 5 nM, 300 mM KCl
Chain of hP13 ZnF5-WWE1-WWE2 (Q7Z2W4 507-699): as the sequence (Q7Z2W4 507-699 W611A) above, with A105W counted along it

[3] = molecular target: mouse PARP13 (mP13) ZnF5-WWE1-WWE2 (residues 476-673) (mouse) (UniProt Q3UPF5); experiment: SEC-MALS
[4] = molecular target: T1, hP13 ZnF5-WWE1-WWE2 W611A mutant; experiment: Fluorescence polarization; details: direct FP binding, probe 5 nM
Summary of the method: (§1)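 QuickChange point mutants of human fragment (residues 507–699), His-GB1 fusion, expressed in Rosetta2 (0.2 mM IPTG, 16°C, 18 h), TEV-cleaved, purified by Ni2+, gel filtration, Q flow-through. Quadratic 1:1 KD fit; ≥3 experiments, mean ± SD.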

[5] = molecular target: hP13 ZnF5-WWE1-WWE2 R682A mutant (Homo sapiens, UniProt Q7Z2W4, R682A); experiment: Fluorescence polarization; type: binding; details: R682A versus wild-type hP13 ZnF5-WWE1-WWE2
Chain of hP13 ZnF5-WWE1-WWE2 R682A mutant (Q7Z2W4 507-699 R682A): as the sequence (Q7Z2W4 507-699 W611A) above, with A105W, R176A counted along it
Summary of the method: as §1

WWE domain of RNF-146 = experiment: Fluorescence polarization; details: direct FP binding, probe 5 nM
[6] = molecular target: hP13 ZnF5-WWE1-WWE2 R577A mutant (Homo sapiens, UniProt Q7Z2W4, R577A); experiment: Fluorescence polarization; type: binding; details: R577A versus wild-type hP13 ZnF5-WWE1-WWE2
Chain of hP13 ZnF5-WWE1-WWE2 R577A mutant (Q7Z2W4 507-699 R577A): as the sequence (Q7Z2W4 507-699 W611A) above, with R71A, A105W counted along it
Summary of the method: as §1

Chain of hP13 ZnF5-WWE1-WWE2 (wild type) (Q7Z2W4 507-699): as the sequence (Q7Z2W4 507-699 W611A) above, with A105W counted along it

Row | Compound | change in thermal stability in presence of ligand (in words) [1] | change in thermal stability in presence of ligand (in words) [2] | binding (in words) (WWE domain from RNF-146) | also measured
1 | Nc1ncnc2c1ncn2[C@@H]1O[C@H](COP(=O)(O)OP(=O)(O)OC[C@H]2OC(O)[C@H](O)[C@@H]2O)[C@@H](O)[C@H]1O (some centres unmarked) [ADPr, ADP-ribose] | increase in the thermal stability; also recorded: increased hP13 ZnF5-WWE1-WWE2 thermal stability | did not show an increase in thermal stability | do not bind | –
2 | Nc1ncnc2c1ncn2[C@@H]1O[C@H](COP(=O)(O)OP(=O)(O)OP(=O)(O)O)[C@@H](O)[C@H]1O [ATP] | increase in the thermal stability | did not show an increase in thermal stability | – | –
3 | Nc1ncnc2c1ncn2[C@@H]1O[C@H](COP(=O)(O)O)[C@@H](O)[C@H]1O[C@@H]1O[C@H](COP(=O)(O)O)[C@@H](O)[C@H]1O [iso-ADPr] | increase in thermal stability in the presence of iso-ADPr, but to a lesser extent than seen with ADPr | – | capable of binding | –
4 | /56-FAM/rArArArCrArArArArArArArGrArCrGrArArArArA (AAACAAAAAAAGACGAAAAA; RNA, 5' {56-FAM}, backbone not given here) [RNA-FAM] | – | – | – | RNA binding (in words) (hP13 ZnF5-WWE1-WWE2): unable to bind
5 | mouse PARP13 (mP13) ZnF5-WWE1-WWE2 (residues 476-673) (from UniProt Q3UPF5 476-673) (domain or fragment) | – | – | – | percent of the scattering mass in the dimer peak [3]: 4%; stoichiometry N [3]: 2
6 | γ-(6-Aminohexyl)-ATP-6-FAM [ATP-FAM] | – | – | – | binding to probe (in words) [4]: no evidence of binding; also recorded: no indication of binding; binding affinity, fold weaker than wild type [5]: 1.2 fold; binding to probe (in words) (WWE domain of RNF-146): no evidence of binding; also recorded: no indication of binding; binding affinity, fold weaker than wild type [6]: 1.1 fold

Source: publication PMC9720839 (Cell reports, 2022)
